High-throughput results deposited in PubChem BioAssay by Sanford-Burnham Center for Chemical Genomics.
mIAP block – mouse IAP inhibition. 330,000 compounds, 0.2% hits. AID 2806. inhibition, % at 10 µM. purified mouse IAP, CDP-Star luminescence, 30 min;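 active means inhibition of at least 40% at 10 µM in the primary screen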;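 further: plate controls were DMSO with enzyme for no effect and no enzyme wells for full effect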
bIAP inhibitor – blocks bovine intestinal alkaline phosphatase activity. purified bovine IAP, CDP-star luminescence, 30 min. AID 1019. 190,000 tested, under 10 active. inhibition, % at 20 µM;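 active means over 50% inhibition of intestinal alkaline phosphatase at 20 µM in the single-dose screen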
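System: Purified bovine intestinal alkaline phosphatase (IAP) enzyme | Input: IAP diluted 1/65,000,000 in the well | Also added: CDP-star chemiluminescent phosphatase substrate, 30 µM final | Dosing: 20 µM single dose | Times: Enzyme reaction for 30 min at room temperature | Detection: Luminescence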
mIAP activ – increases mouse intestinal alkaline phosphatase activity | 330,000 compounds, 0.24% hits | muIAP, CDP-Star luminescence, 30 min; stronger effect = higher value; 1 = vehicle-only enzyme signal, 0 = enzyme-free wells | activation factor at 10 µM;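 active means activation factor of at least 2 at 20 µM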
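System: mouse IAP enzyme. Reagent: CDP-Star chemiluminescent phosphatase substrate. Benchmarks: DMSO wells, no-enzyme wells. Times: 30 min enzyme-substrate-compound incubation at room temperature. Detection: luminescence from enzymatic CDP-Star hydrolysis. Doses: test compounds delivered from DMSO solution.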
hIAP inh – blocks human intestinal alkaline phosphatase. P09923. purified IAP, CDP-Star luminescence, 30 min. inhibition, % at 10 µM. 330,000 compounds, 0.12% hits. AID 2544;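 active means inhibition reaching a set limit with compound at 10 µM in the primary screen, cut at about 35% in these data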;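 further: plate controls were DMSO wells with enzyme for no effect and no-enzyme buffer wells for full effect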
Target sequence (P09923 whole entry, looked up): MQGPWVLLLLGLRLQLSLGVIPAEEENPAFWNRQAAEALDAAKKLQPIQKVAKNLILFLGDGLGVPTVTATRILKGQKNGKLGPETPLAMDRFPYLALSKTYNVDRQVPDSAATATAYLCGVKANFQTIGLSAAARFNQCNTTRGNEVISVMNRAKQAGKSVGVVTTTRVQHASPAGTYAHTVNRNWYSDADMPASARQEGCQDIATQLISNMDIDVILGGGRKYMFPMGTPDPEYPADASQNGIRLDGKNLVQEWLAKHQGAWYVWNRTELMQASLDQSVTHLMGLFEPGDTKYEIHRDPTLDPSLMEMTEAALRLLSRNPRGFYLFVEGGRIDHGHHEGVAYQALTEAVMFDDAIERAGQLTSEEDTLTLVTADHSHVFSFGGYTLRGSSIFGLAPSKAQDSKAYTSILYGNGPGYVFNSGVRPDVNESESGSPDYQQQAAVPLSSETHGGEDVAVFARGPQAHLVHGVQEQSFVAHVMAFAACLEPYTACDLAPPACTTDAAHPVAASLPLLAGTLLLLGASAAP
bIAP act – intestinal alkaline phosphatase (bovine) activation | 200,000 compounds, 0.17% hits | activation factor at 20 µM | purified bovine IAP, CDP-star luminescence, 30 min; stronger effect = higher value; fold of DMSO-control signal, blank-subtracted | AID 1016;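 active means activation factor of 2 or more at 20 µM, a signal rise over negative controls twice the positive control's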
hIAP act – increases human intestinal alkaline phosphatase activity; activation factor at 10 µM; purified human IAP, CDP-Star luminescence, 30 min; stronger effect = higher value; 1 = vehicle-only enzyme, 0 = enzyme-free background; 330,000 compounds, 0.16% hits;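 active means activation factor of the enzyme at least 2-fold when tested at 20 µM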
mIAP inh conf – mouse IAP inhibition confirmation | shares compounds with mIAP block | purified mouse IAP, CDP-Star luminescence, 30 min | inhibition, % at 10 µM | 11,000 compounds, 4.7% hits;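 active means inhibition of at least 40% at 10 µM in either of the two replicates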;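 further: plate controls were DMSO wells with enzyme for no effect and buffer wells lacking enzyme for full effect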
Numbers without * were called inactive; i = inactive; / = no result given. Only some compounds are listed: those with a hit (about 0.79% of all), similar ones and a draw of the others.

SMILES	mIAP block	bIAP inhibitor	mIAP activ	hIAP inh	bIAP act	hIAP act	mIAP inh conf
COc1ccc(C(=O)Nc2nnc(SCC(=O)NC3CC3)s2)cc1	12.8	/	0.872	19.8	/	0.802	/
Cc1cc(-c2ccc(N=Nc3c(S(=O)(=O)O)cc4cc(S(=O)(=O)O)cc(N)c4c3O)c(C)c2)ccc1N=Nc1c(S(=O)(=O)O)cc2cc(S(=O)(=O)O)cc(N)c2c1O	76.7*	/	0.233	28.4	/	0.716	83.1*
CCOC(=O)Cc1nc(-c2cccc(C(F)(F)F)c2)no1	-3.1	12.4	1.03	-9.8	0.9	1.1	/
O=C(CCN1C(=O)/C(=C\c2ccco2)SC1=S)Nc1ccc(C(=O)O)c(O)c1	56.4*	/	0.436	-15.7	/	1.16	75.8*
O=C(CNC(=O)c1ccccc1)N=Nc1c(O)[nH]c2ccc(Br)cc12	2.0	/	0.98	-57.9	/	1.58	/
COc1cc(Cl)c(CNC[C@H]2O[C@@H](n3cnc4c(N)ncnc43)[C@H](O)[C@@H]2O)c(Cl)c1O	-8.6	/	1.09	/	/	/	/
CCN(CC)S(=O)(=O)c1ccc(NC(=O)Nc2cccc(C(F)(F)F)c2)cc1	-180.8	16.5	2.81*	25.9	0.8	0.741	-102.6
Cc1onc(-c2c(Cl)cccc2Cl)c1C(=O)Nc1ccc(N2CCOCC2)cc1	-2.4	/	1.02	-77.5	/	1.77	/
O=C(Cc1nnc(NC(=O)c2ccccc2)s1)N/N=C\c1ccc(O)c(O)c1	72.6*	/	0.274	-5.9	/	1.06	78.9*
O=C(CN1CCCC1)Nc1ccc(F)cc1	8.3	6.3	0.917	0.7	0.9	0.993	/
O=C(COC(=O)C1CC2CCCC(C1)C2=O)NNC(=O)c1ccccc1F (stereo unspecified)	3.8	/	0.962	-7.5	/	1.07	/
O=C(CN1C(=O)c2ccccc2S1(=O)=O)c1ccc(O)c(O)c1	52.7*	/	0.473	-4.4	/	1.04	57.1*
C[C@@H](NC(=O)c1nc[nH]c1C(=O)N[C@H](C)c1ccccc1)c1ccccc1	2.4	/	0.976	-20.1	/	1.2	/
O=C(c1c(O)cc(O)cc1O)C1c2c(cc(O)c3c2O[C@H](c2ccc(O)cc2)[C@@H](O)C3)OC1c1ccc(O)cc1 (stereo partly specified)	58.5*	/	0.415	7.6	/	0.924	46.9*
CC(C)CC(=O)NC(NC(=S)Nc1sc2c(c1C#N)CCCC2)C(Cl)(Cl)Cl (stereo unspecified)	40.6*	46.0	0.594	6.6	0.5	0.934	41.3*
Oc1cc2c(cc1O)[C@H]1c3ccc(O)c(O)c3OC[C@@]1(O)C2	60.3*	/	0.397	7.8	/	0.922	53.1*
Cc1nc(N)sc1-c1csc(Nc2cccc(C(=O)O)c2)n1	51.9*	/	0.481	10.1	/	0.899	54.0*
CSc1cccc(NC(=O)C2CCN(S(=O)(=O)c3ccc(F)cc3)CC2)c1	-204.8	-17.0	3.05*	-39.7	1.2	1.4	-97.7
O=C(O)CNS(=O)(=O)c1ccc2c3c(cccc13)C(=O)N2	47.6*	/	0.524	-9.9	/	1.1	49.2*
CC(C)OC(=O)NCCOC(=O)Nc1cccc(Cl)c1	-103.1	13.9	2.03*	-9.0	0.9	1.09	-111.7
Cc1cc(C)n(-c2n[nH]c(C)c2[N+](=O)[O-])n1	-11.3	4.9	1.11	-5.7	1	1.06	/
Oc1cc(O)c2c(c1)O[C@H](c1ccc(O)c(O)c1)[C@@H](O)C2	77.5*	/	0.225	28.4	/	0.716	78.0*
Cc1ccc(C2C(C#N)=C(N)SC(N)=C2C#N)o1	44.2*	5.7	0.558	6.9	0.9	0.931	45.4*
O=C(NNC(=S)NC(=O)c1cccs1)c1ccc(O)cc1	59.5*	/	0.405	-61.8	/	1.62	63.9*
COc1cc(OC)c(-c2c3cc(O)c(=O)cc-3oc3cc(O)c(O)cc23)cc1OC	44.3*	-1.9	0.557	-13.9	1	1.14	59.4*
SMILES	mIAP block	bIAP inhibitor	mIAP activ	hIAP inh	bIAP act	hIAP act	mIAP inh conf
Cc1cccc(-c2nc(NCCCN3CCOCC3)c3ccccc3n2)c1	5.1	3.4	0.949	-10.8	1	1.11	/
Cc1cccc(N2CSC3=C(C#N)C(c4ccc(C)o4)CC(=O)N3C2)c1 (stereo unspecified)	57.5*	-1.3	0.425	-5.2	1	1.05	63.3*
Cc1ccc(Cc2nnc(SCC(=O)Nc3ccccc3)n(N)c2=O)cc1	6.7	/	0.933	-18.6	/	1.19	/
CC(=O)c1sc2nc(-c3ccco3)ccc2c1N	58.7*	/	0.413	-19.1	/	1.19	63.0*
CN(c1ccccc1C(=O)O)S(=O)(=O)c1ccc2c3c(cccc13)C(=O)N2	46.0*	20.4	0.54	10.3	0.8	0.897	62.0*
COc1ccc(C)cc1N(CC(=O)NCCSCc1cccc(Cl)c1)S(C)(=O)=O	-3.8	/	1.04	-29.5	/	1.29	/
Cc1cccc(NC(=O)NC2CCCc3ccccc32)c1 (stereo unspecified)	-168.5	/	2.69*	7.4	/	0.926	-235.7
Nc1ncc2c(n1)-c1ccccc1CC2	-7.3	-2.6	1.07	1.8	1	0.982	/
CC(NC(=S)Nc1ccc(S(=O)(=O)N2CCOCC2)cc1)C1CC2CCC1C2 (stereo unspecified)	-301.6	-9.6	4.02*	-45.4	1.1	1.45	-145.0
CCOc1ccccc1/C=C(\C#N)C(=O)NC1CC1	-8.1	/	1.08	-11.4	/	1.11	/
CCn1c(C)nc2cc(C(=O)NNC(=S)Nc3ccc(Cl)cc3)ccc21	1.3	/	0.987	-92.9	/	1.93	/
Cn1cc(Cl)c(/C(N)=N/OC(=O)c2ccccc2C(F)(F)F)n1	7.5	/	0.925	4.1	/	0.959	/
NS(=O)(=O)c1ccc(N=Nc2c[nH]c(=O)c(O)c2)cc1	68.4*	/	0.316	-11.7	/	1.12	81.1*
NS(=O)(=O)c1ccc(CCNC(=O)CNC(=O)c2ccc(Br)o2)cc1	-8.0	/	1.08	4.8	/	0.952	/
O=C(NCCc1ccc(C(F)(F)F)cc1)C1CCC(=O)N(CCCN2CCCC2=O)C1 (stereo unspecified)	-8.2	/	1.08	1.7	/	0.983	/
CCOC(=O)c1ccc(NC(=O)Nc2ccc3c(c2)OCCO3)cc1	-192.3	-6.1	2.92*	-12.2	1.1	1.12	-106.4
O=c1c(O)c(-c2cc(O)c(O)c(O)c2)oc2cc(O)cc(O)c12	75.1*	/	0.249	-19.7	/	1.2	75.2*
CC1COC(c2cccn2Cc2ccccc2Cl)=N1 (stereo unspecified)	0.6	1.8	0.994	13.6	1	0.864	/
COc1ccc(NC(=O)Nc2ccccc2)cc1S(=O)(=O)N1CCCCC1	-346.3	-6.3	4.46*	-67.3	1.1	1.67	-187.4
